This is an account of results in PubChem BioAssay AID624324 (Broad Institute, 2012).

Activity calls are given as the source filed them.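 How the source made its calls: active means fitted AC50 at or under twice the sample's top valid tested dose, with viability loss; inconclusive means flat curve with 30 to 70% viability loss, or poor fit; inactive means the rest, including shifts toward viability gain.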

One test deals with A375 melanoma viability, CellTiter-Glo ATP luminescence, 24 h. The test can be described thus: A375 melanoma cell viability loss, dose response, counter-screen for MITF inhibitor project, CellTiter-Glo luminescence, dry powder, set 3 (AID 624324).
Settings: not given
The method in brief:
(§1)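 Assay system: A375 melanoma cells, MITF-independent; input: 3000 cells per well; buffer or medium: phenol red-free DMEM supplemented with 10% FBS; technique: CellTiter-Glo luminescence measuring cellular ATP; compound dosing: multi-dose compound series, pinned; schedule: 24 h exposure at 37 °C, 5 min detection at RT; read-out basis: viability from ATP content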
On the technique in general: A counterscreen serves to expose hits that act by an unwanted route or on another target.
In the case of `O=C1C(NS(=O)(=O)c2ccccc2)=C(N2CCCCC2)C(=O)c2ccccc21`, the AC50 is > 70 µM (inactive).

On to `C[C@@H](NC1=C(Nc2ccccc2)C(=O)c2ccccc2C1=O)c1ccccc1`, for which the AC50 is > 70 µM (inactive).

Consider `CC(=O)NC1=C(c2ccc(Cl)cc2)C(=O)c2ccccc2C1=O`, for which the AC50 was 10.4 µM.

Take `O=C1C(NS(=O)(=O)c2ccc(Br)cc2)=C(N2CCCCC2)C(=O)c2ccccc21`: the AC50 was > 70 µM (inactive).

Consider `O=C1C=C(Nc2ccccc2)C(=O)c2ccccc21`, for which the AC50 was 13.9 µM.

`C=CCNC1=C(NCCN(CC)CC)C(=O)c2ccccc2C1=O`: the half-maximal activity concentration (AC50) was 35.2 µM.

As to `CCN(CC)CCNC1=C(Nc2ccccc2)C(=O)c2ccccc2C1=O`, the AC50 is > 70 µM (inactive).

In the case of `O=C1C(Nc2ccccc2)=C(N2CCSCC2)C(=O)c2ccccc21`, the AC50 was > 70 µM (inactive).

With `C=CCNC1=C(N2CCN(C)CC2)C(=O)c2ccccc2C1=O`, the AC50 is 20.9 µM.

For the compound `C=CCNC1=C(N2CCSCC2)C(=O)c2ccccc2C1=O`, the AC50 was 11.3 µM.

In the case of `O=C(NC1=C(N2CCCCC2)C(=O)c2ccccc2C1=O)c1ccccc1`, the AC50 is > 70 µM (inactive).

As to `C=CCNC1=C(Cl)C(=O)c2ccccc2C1=O`, the AC50 was > 70 µM (inactive).

As for `CN1CCN(C2=C(NS(=O)(=O)c3ccc(Br)s3)C(=O)c3ccccc3C2=O)CC1`, the AC50 is > 70 µM (inactive).

Take `O=C(NC1=C(c2ccccc2)C(=O)c2ccccc2C1=O)c1ccc(Br)cc1`: the AC50 is 26.4 µM.

In the case of `C=CCNC1=C(NS(=O)(=O)c2cccs2)C(=O)c2ccccc2C1=O`, the AC50 is > 70 µM (inactive).

Consider `C=CCNC1=C(N2CCOCC2)C(=O)c2ccccc2C1=O`, for which the AC50 is 22.8 µM.

`O=C1C(NCCCN2CCOCC2)=C(Nc2ccccc2)C(=O)c2ccccc21`: the AC50 was > 70 µM (inactive).

Regarding `COc1ccc(C2=C(NC(=O)c3ccccc3OC)C(=O)c3ccccc3C2=O)cc1`, the AC50 is 25.5 µM.

As to `CN1CCN(C2=C(NC(=O)c3ccccc3)C(=O)c3ccccc3C2=O)CC1`, the AC50 is 13.6 µM.

Regarding `O=C1C(Nc2ccccc2)=C(N2CCOCC2)C(=O)c2ccccc21`, the AC50 was > 70 µM (inactive).

In the case of `O=C(NC1=C(c2ccc(OC(F)(F)F)cc2)C(=O)c2ccccc2C1=O)c1ccccc1F`, the AC50 was 36.6 µM.

`O=C1C(NS(=O)(=O)c2cccs2)=C(N2CCOCC2)C(=O)c2ccccc21`: the AC50 is > 70 µM (inactive).

Regarding `O=C1C(NS(=O)(=O)c2ccc(Br)s2)=C(N2CCCCC2)C(=O)c2ccccc21`, the AC50 was > 70 µM (inactive).

Consider `O=C1C(NS(=O)(=O)c2ccc(Br)cc2)=C(c2ccc(OC(F)(F)F)cc2)C(=O)c2ccccc21`, for which the AC50 is > 70 µM (inactive).

On to `Cc1ccc(C(=O)NC2=C(c3ccc(OC(F)(F)F)cc3)C(=O)c3ccccc3C2=O)o1`, for which the AC50 was 30.4 µM.

Regarding `COc1ccc(C2=C(NC(=O)c3ccccc3Cl)C(=O)c3ccccc3C2=O)cc1`, the half-maximal activity concentration (AC50) is 12.2 µM.

For the compound `O=C(NC1=C(N2CCCCC2)C(=O)c2ccccc2C1=O)c1ccc(Br)cc1`, the AC50 is > 70 µM (inactive).

Turning to `COc1ccc(C2=C(NC(=O)c3ccc(Cl)cc3)C(=O)c3ccccc3C2=O)cc1`, the half-maximal activity concentration (AC50) was 27.7 µM.

Consider `O=C1C(Nc2ccccc2)=C(NS(=O)(=O)c2ccccc2[N+](=O)[O-])C(=O)c2ccccc21`, for which the AC50 is > 70 µM (inactive).

Consider `O=C(NC1=C(N2CCOCC2)C(=O)c2ccccc2C1=O)c1ccccc1`, for which the concentration at half-maximal activity (AC50) is 26.9 µM.

In the case of `COc1ccc(C(=O)NC2=C(c3ccc(OC)cc3)C(=O)c3ccccc3C2=O)cc1`, the AC50 is 14.9 µM.

Take `COc1cccc(C2=C(NC(=O)c3ccccc3)C(=O)c3ccccc3C2=O)c1`: the half-maximal activity concentration (AC50) was 16.2 µM.

Regarding `C=CCNC1=C(NC(=O)c2ccccc2)C(=O)c2ccccc2C1=O`, the AC50 is > 70 µM (inactive).

Turning to `O=C1C(NS(=O)(=O)c2ccc(Br)cc2)=C(N2CCOCC2)C(=O)c2ccccc21`, the AC50 is > 70 µM (inactive).

`NC1=C(NC(=O)c2ccccc2)C(=O)c2ccccc2C1=O`: the AC50 was > 70 µM (inactive).

Turning to `COc1cccc(-c2cc(C(=O)NC3=C(Cl)C(=O)c4ccccc4C3=O)ccc2OC)c1`, the AC50 was > 70 µM (inactive).

Turning to `CC(=O)NC1=C(c2ccccc2)C(=O)c2ccccc2C1=O`, the AC50 was 12.1 µM.

As to `O=C(NC1=C(c2ccc(OC(F)(F)F)cc2)C(=O)c2ccccc2C1=O)c1ccco1`, the concentration at half-maximal activity (AC50) was 28 µM.

With `C=CCNC1=C(NCCCN(CC)CC)C(=O)c2ccccc2C1=O`, the half-maximal activity concentration (AC50) was 22 µM.

In the case of `Cc1nc2ccccc2n1/N=C/c1ccc([N+](=O)[O-])s1`, the AC50 was > 70 µM (inactive).

Turning to `C=CCNC1=C(N2CCCCC2)C(=O)c2ccccc2C1=O`, the half-maximal activity concentration (AC50) is 19.6 µM.

Consider `COc1ccc(C2=C(NC(=O)c3cccc(Cl)c3)C(=O)c3ccccc3C2=O)cc1`, for which the AC50 is 16.8 µM.

`COc1ccc(C(=O)NC2=C(c3ccc(OC(F)(F)F)cc3)C(=O)c3ccccc3C2=O)cc1`: the AC50 was 32.2 µM.

For `O=C1C(NS(=O)(=O)c2ccc(Br)s2)=C(N2CCSCC2)C(=O)c2ccccc21`, the AC50 was > 70 µM (inactive).

For `CC(=O)N(C)C1=C(N2CCN(C)CC2)C(=O)c2ccccc2C1=O`, the AC50 is 15.6 µM.

Consider `C=CCNC1=C(N(C)C(C)=O)C(=O)c2ccccc2C1=O`, for which the AC50 is 9.29 µM.

With `O=C1C(NS(=O)(=O)c2ccc(Br)cc2)=C(N2CCSCC2)C(=O)c2ccccc21`, the AC50 is > 70 µM (inactive).

Consider `O=C(NC1=C(c2ccccc2)C(=O)c2ccccc2C1=O)c1ccccc1`, for which the AC50 is 27.9 µM.

Tested on in a further test: not listed separately
The description is as above. The settings on record: A375 melanoma viability, CellTiter-Glo ATP luminescence, 24 h; at 35 µM (top of the series). The method in brief:
as §1
Turning to `C=CCNC1=C(NCC=C)C(=O)c2ccccc2C1=O`, the activity change, negative = viability loss is 1.61% (inactive).

Regarding `O=C(NC1=C(N2CCN(c3ccccc3)CC2)C(=O)c2ccccc2C1=O)c1ccccc1`, the activity change, negative = viability loss is -7.51% (inactive).

As to `CN1CCN(C2=C(NS(=O)(=O)c3ccc(Br)cc3)C(=O)c3ccccc3C2=O)CC1`, the activity change, negative = viability loss was 1% (inactive).

Regarding `NC1=C(c2ccccc2)C(=O)c2ccccc2C1=O`, the activity change, negative = viability loss was -6.89% (inactive).

In the case of `COc1ccc(C2=C(NC(=O)c3ccc(OC)cc3-c3cccc(OC)c3)C(=O)c3ccccc3C2=O)cc1`, the activity change, negative = viability loss is 4.86% (inactive).

`NC1=C(c2ccc(OC(F)(F)F)cc2)C(=O)c2ccccc2C1=O`: the activity change, negative = viability loss is -5.51% (inactive).

In the case of `CN1CCN(C2=C(NS(=O)(=O)c3cccs3)C(=O)c3ccccc3C2=O)CC1`, the activity change, negative = viability loss is 12.4% (inactive).

As to `C=CCNC1=C(NCCCN2CCOCC2)C(=O)c2ccccc2C1=O`, the activity change, negative = viability loss was 1.84% (inactive).

Regarding `O=C1C(NS(=O)(=O)c2ccc(Br)cc2)=C(N2CCN(c3ccccc3)CC2)C(=O)c2ccccc21`, the activity change, negative = viability loss was 0.602% (inactive).

In general, AC50 refers to the concentration at which the activity in the assay is half-maximal.
